Measurements taken from ChEMBL document CHEMBL2150918, “Discovery of new scaffolds for rational design of HCV NS5B polymerase inhibitors” (Eur J Med Chem, 2012).
Active and inactive are the calls of the source. The calls are words filed in the database; no cut-off is given here.

tested on: Hepatitis C virus; assay: Inhibition of wild type recombinant C terminal His6-tagged HCV1b NS5B Cdelta21 RNA dependent RNA polymerase activity expressed in Escherichia coli JM109 (DE3) at 100 uM using poly rA/U12 template primer by liquid scintillation counting; design: species or system Hepatitis C virus subtype 1b; conditions: not given
Summary of the method: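 Radiometric RdRp assay with wild-type NS5BCΔ21 (genotype 1b), C-terminal His6, Ni-NTA purified from E. coli JM109(DE3); poly rA/U12 template-primer. Compounds from 10 mM DMSO stocks, single-point at 100 µM. Started with 1.0 mM MnCl2, stopped with ice-cold 10% TCA/0.5 mM pyrophosphate. Incorporated radioactive UTP TCA-precipitated on GF-B filters, scintillation-counted; activity relative to DMSO control set at 100%.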

SMILES | inhibition at 100 µM
O=C(O)c1ccc(Nc2nnc(-c3ccccc3)c(=O)[nH]2)cc1O | ≥ 50%
Cc1cc(O)c(C(c2ccc(Cl)c(Cl)c2)c2c(O)cc(C)oc2=O)c(=O)o1 | ≥ 50%
CC1CS(=O)(=O)N(c2ccc(S(=O)(=O)Nc3cccc4cccnc34)cc2)C1=O (stereo unspecified) | ≥ 50%
C/C(=N\Nc1ncnc2ccccc12)C(=O)O | ≥ 50%
COc1cc(/C=N/Nc2ccccc2C(=O)O)cc(Br)c1O | ≥ 50%
O=C(CCS(=O)(=O)c1ccccc1)N1CCN(C(=O)CCS(=O)(=O)c2ccccc2)CC1 | ≥ 50%
CCOC(=O)/C(C#N)=C\c1cn(CCC(=O)O)nc1-c1ccc(F)cc1 | ≥ 50%
Cn1cc(C(=O)N2CCN(C(=O)c3ccc(F)cc3F)CC2)c2nn(-c3ccccc3)c(=O)c-2c1 | ≥ 50%

tested on: Hepatitis C virus; assay: Inhibition of wild type recombinant C terminal His6-tagged HCV1b NS5B Cdelta21 RNA dependent RNA polymerase activity expressed in Escherichia coli JM109 (DE3) using poly rA/U12 template primer by liquid scintillation counting; design: species or system Hepatitis C virus subtype 1b; conditions: JM 109
Summary of the method: (§1)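 Radiometric RdRp assay with His6-tagged NS5BCΔ21 (wild type or P495L, M423T, M414T mutants) purified from E. coli JM109(DE3) by Ni-NTA. Template-primer poly rA/U12. Compounds diluted serially in DMSO. Started with 1.0 mM MnCl2, stopped with ice-cold 10% TCA plus 0.5 mM pyrophosphate. Incorporated UTP TCA-precipitated on GF-B filters and scintillation counted. Activity set relative to DMSO control. IC50 from nonlinear fit of 8–12 concentrations, duplicate, two independent experiments.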

SMILES | IC50
O=C(O)c1ccc(Nc2nnc(-c3ccccc3)c(=O)[nH]2)cc1O | 46.2 µM
Cc1cc(O)c(C(c2ccc(Cl)c(Cl)c2)c2c(O)cc(C)oc2=O)c(=O)o1 | 56.8 µM
COc1cc(O)c2c(c1)oc(=O)c1c3cc(O)c(O)cc3oc21 [WEDELOLACTONE] | 34 µM
CC1CS(=O)(=O)N(c2ccc(S(=O)(=O)Nc3cccc4cccnc34)cc2)C1=O (stereo unspecified) | 36.7 µM
C/C(=N\Nc1ncnc2ccccc12)C(=O)O | 16 µM
COc1cc(/C=N/Nc2ccccc2C(=O)O)cc(Br)c1O | 20.3 µM
O=C(CCS(=O)(=O)c1ccccc1)N1CCN(C(=O)CCS(=O)(=O)c2ccccc2)CC1 | 33.1 µM
CCOC(=O)/C(C#N)=C\c1cn(CCC(=O)O)nc1-c1ccc(F)cc1 | 33 µM
Cn1cc(C(=O)N2CCN(C(=O)c3ccc(F)cc3F)CC2)c2nn(-c3ccccc3)c(=O)c-2c1 | 39.5 µM

tested on: Hepatitis C virus; assay: Inhibition of recombinant HCV1b NS5B Cdelta21 RNA dependent RNA polymerase P495L mutant TP1 binding site using poly rA/U12 template primer by liquid scintillation counting; design: species or system Hepatitis C virus subtype 1b; conditions: not given; summary of the method: as §1

SMILES | IC50
O=C(O)c1ccc(Nc2nnc(-c3ccccc3)c(=O)[nH]2)cc1O | 40.6 µM
Cc1cc(O)c(C(c2ccc(Cl)c(Cl)c2)c2c(O)cc(C)oc2=O)c(=O)o1 | 63.8 µM
CC1CS(=O)(=O)N(c2ccc(S(=O)(=O)Nc3cccc4cccnc34)cc2)C1=O (stereo unspecified) | 43 µM
C/C(=N\Nc1ncnc2ccccc12)C(=O)O | 14.2 µM
COc1cc(/C=N/Nc2ccccc2C(=O)O)cc(Br)c1O | 19.2 µM
O=C(CCS(=O)(=O)c1ccccc1)N1CCN(C(=O)CCS(=O)(=O)c2ccccc2)CC1 | 33.5 µM
CCOC(=O)/C(C#N)=C\c1cn(CCC(=O)O)nc1-c1ccc(F)cc1 | 34.3 µM
Cn1cc(C(=O)N2CCN(C(=O)c3ccc(F)cc3F)CC2)c2nn(-c3ccccc3)c(=O)c-2c1 | 41 µM

tested on: Hepatitis C virus; assay: Inhibition of recombinant HCV1b NS5B Cdelta21 RNA dependent RNA polymerase M423T mutant TP2 binding site using poly rA/U12 template primer by liquid scintillation counting; design: species or system Hepatitis C virus subtype 1b; conditions: not given; summary of the method: as §1

SMILES | IC50
O=C(O)c1ccc(Nc2nnc(-c3ccccc3)c(=O)[nH]2)cc1O | > 250 µM
Cc1cc(O)c(C(c2ccc(Cl)c(Cl)c2)c2c(O)cc(C)oc2=O)c(=O)o1 | > 250 µM
CC1CS(=O)(=O)N(c2ccc(S(=O)(=O)Nc3cccc4cccnc34)cc2)C1=O (stereo unspecified) | > 250 µM
C/C(=N\Nc1ncnc2ccccc12)C(=O)O | 127 µM
COc1cc(/C=N/Nc2ccccc2C(=O)O)cc(Br)c1O | 172 µM
O=C(CCS(=O)(=O)c1ccccc1)N1CCN(C(=O)CCS(=O)(=O)c2ccccc2)CC1 | > 250 µM
CCOC(=O)/C(C#N)=C\c1cn(CCC(=O)O)nc1-c1ccc(F)cc1 | > 250 µM
Cn1cc(C(=O)N2CCN(C(=O)c3ccc(F)cc3F)CC2)c2nn(-c3ccccc3)c(=O)c-2c1 | > 250 µM

tested on: Hepatitis C virus; assay: Inhibition of recombinant HCV1b NS5B Cdelta21 RNA dependent RNA polymerase M414T mutant PP1 binding site using poly rA/U12 template primer by liquid scintillation counting; design: species or system Hepatitis C virus subtype 1b; conditions: not given; summary of the method: as §1

SMILES | IC50
O=C(O)c1ccc(Nc2nnc(-c3ccccc3)c(=O)[nH]2)cc1O | 52.1 µM
Cc1cc(O)c(C(c2ccc(Cl)c(Cl)c2)c2c(O)cc(C)oc2=O)c(=O)o1 | 62.4 µM
CC1CS(=O)(=O)N(c2ccc(S(=O)(=O)Nc3cccc4cccnc34)cc2)C1=O (stereo unspecified) | 36.1 µM
C/C(=N\Nc1ncnc2ccccc12)C(=O)O | 22.9 µM
COc1cc(/C=N/Nc2ccccc2C(=O)O)cc(Br)c1O | 23.7 µM
O=C(CCS(=O)(=O)c1ccccc1)N1CCN(C(=O)CCS(=O)(=O)c2ccccc2)CC1 | 37.8 µM
CCOC(=O)/C(C#N)=C\c1cn(CCC(=O)O)nc1-c1ccc(F)cc1 | 28.6 µM
Cn1cc(C(=O)N2CCN(C(=O)c3ccc(F)cc3F)CC2)c2nn(-c3ccccc3)c(=O)c-2c1 | 44.8 µM

tested on: Hepatitis C virus; assay: Ratio of IC50 for recombinant HCV1b NS5B Cdelta21 RNA dependent RNA polymerase M423T mutant TP2 binding site to IC50 for wild type recombinant C terminal His6-tagged HCV1b NS5B Cdelta21 RNA dependent RNA polymerase; design: species or system Hepatitis C virus subtype 1b; conditions: not given

SMILES | Ratio IC50
O=C(O)c1ccc(Nc2nnc(-c3ccccc3)c(=O)[nH]2)cc1O | >4.5
Cc1cc(O)c(C(c2ccc(Cl)c(Cl)c2)c2c(O)cc(C)oc2=O)c(=O)o1 | >4.5
CC1CS(=O)(=O)N(c2ccc(S(=O)(=O)Nc3cccc4cccnc34)cc2)C1=O (stereo unspecified) | >4.5
C/C(=N\Nc1ncnc2ccccc12)C(=O)O | 7.9
COc1cc(/C=N/Nc2ccccc2C(=O)O)cc(Br)c1O | 8.5
O=C(CCS(=O)(=O)c1ccccc1)N1CCN(C(=O)CCS(=O)(=O)c2ccccc2)CC1 | >4.5
CCOC(=O)/C(C#N)=C\c1cn(CCC(=O)O)nc1-c1ccc(F)cc1 | >4.5
Cn1cc(C(=O)N2CCN(C(=O)c3ccc(F)cc3F)CC2)c2nn(-c3ccccc3)c(=O)c-2c1 | >4.5

tested on: Hepatitis C virus; assay: Ratio of IC50 for recombinant HCV1b NS5B Cdelta21 RNA dependent RNA polymerase P495L mutant TP1 binding site to IC50 for wild type recombinant C terminal His6-tagged HCV1b NS5B Cdelta21 RNA dependent RNA polymerase; design: species or system Hepatitis C virus subtype 1b; conditions: not given

SMILES | Ratio IC50
O=C(O)c1ccc(Nc2nnc(-c3ccccc3)c(=O)[nH]2)cc1O | <=1.4
Cc1cc(O)c(C(c2ccc(Cl)c(Cl)c2)c2c(O)cc(C)oc2=O)c(=O)o1 | <=1.4
CC1CS(=O)(=O)N(c2ccc(S(=O)(=O)Nc3cccc4cccnc34)cc2)C1=O (stereo unspecified) | <=1.4
C/C(=N\Nc1ncnc2ccccc12)C(=O)O | <=1.4
COc1cc(/C=N/Nc2ccccc2C(=O)O)cc(Br)c1O | <=1.4
O=C(CCS(=O)(=O)c1ccccc1)N1CCN(C(=O)CCS(=O)(=O)c2ccccc2)CC1 | <=1.4
CCOC(=O)/C(C#N)=C\c1cn(CCC(=O)O)nc1-c1ccc(F)cc1 | <=1.4
Cn1cc(C(=O)N2CCN(C(=O)c3ccc(F)cc3F)CC2)c2nn(-c3ccccc3)c(=O)c-2c1 | <=1.4

tested on: Hepatitis C virus; assay: Ratio of IC50 for recombinant HCV1b NS5B Cdelta21 RNA dependent RNA polymerase M414T mutant PP1 binding site to IC50 for wild type recombinant C terminal His6-tagged HCV1b NS5B Cdelta21 RNA dependent RNA polymerase; design: species or system Hepatitis C virus subtype 1b; conditions: not given

SMILES | Ratio IC50
O=C(O)c1ccc(Nc2nnc(-c3ccccc3)c(=O)[nH]2)cc1O | <=1.4
Cc1cc(O)c(C(c2ccc(Cl)c(Cl)c2)c2c(O)cc(C)oc2=O)c(=O)o1 | <=1.4
CC1CS(=O)(=O)N(c2ccc(S(=O)(=O)Nc3cccc4cccnc34)cc2)C1=O (stereo unspecified) | <=1.4
C/C(=N\Nc1ncnc2ccccc12)C(=O)O | <=1.4
COc1cc(/C=N/Nc2ccccc2C(=O)O)cc(Br)c1O | <=1.4
O=C(CCS(=O)(=O)c1ccccc1)N1CCN(C(=O)CCS(=O)(=O)c2ccccc2)CC1 | <=1.4
CCOC(=O)/C(C#N)=C\c1cn(CCC(=O)O)nc1-c1ccc(F)cc1 | <=1.4
Cn1cc(C(=O)N2CCN(C(=O)c3ccc(F)cc3F)CC2)c2nn(-c3ccccc3)c(=O)c-2c1 | <=1.4

tested on: not listed separately; assay: Cytotoxicity against BHK cells assessed as cell viability by firefly luciferase reporter gene assay; format: cell-based, Mesocricetus auratus; conditions: hamster
Summary of the method: (§2)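 BHK-NS5B-FRLuc reporter cells (DMEM, 10% heat-inactivated FBS, G418 1 mg/mL, blasticidin 10 µg/mL, 37°C, 5% CO2) treated with 100 µM compound or matching 1% DMSO for 42 hr. Lysates read by dual luciferase. Viability taken as firefly signal versus DMSO. Polymerase inhibition taken as percent reduction of Renilla/firefly ratio versus DMSO. At least three independent experiments in duplicate.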

SMILES | CC50
O=C(O)c1ccc(Nc2nnc(-c3ccccc3)c(=O)[nH]2)cc1O | > 100 µM
Cc1cc(O)c(C(c2ccc(Cl)c(Cl)c2)c2c(O)cc(C)oc2=O)c(=O)o1 | > 100 µM
CC1CS(=O)(=O)N(c2ccc(S(=O)(=O)Nc3cccc4cccnc34)cc2)C1=O (stereo unspecified) | > 100 µM
C/C(=N\Nc1ncnc2ccccc12)C(=O)O | > 100 µM
COc1cc(/C=N/Nc2ccccc2C(=O)O)cc(Br)c1O | > 100 µM
O=C(CCS(=O)(=O)c1ccccc1)N1CCN(C(=O)CCS(=O)(=O)c2ccccc2)CC1 | > 100 µM
CCOC(=O)/C(C#N)=C\c1cn(CCC(=O)O)nc1-c1ccc(F)cc1 | > 100 µM
Cn1cc(C(=O)N2CCN(C(=O)c3ccc(F)cc3F)CC2)c2nn(-c3ccccc3)c(=O)c-2c1 | > 100 µM

tested on: BHK; assay: Inhibition of intracellular HCV NS5B RNA dependent RNA polymerase activity expressed in BHK cells at 100 uM after 42 hrs by renilla luciferase reporter gene assay; format: cell-based; conditions: Hepacivirus hominis; summary of the method: as §2

SMILES | inhibition
O=C(O)c1ccc(Nc2nnc(-c3ccccc3)c(=O)[nH]2)cc1O | 45.1%
Cc1cc(O)c(C(c2ccc(Cl)c(Cl)c2)c2c(O)cc(C)oc2=O)c(=O)o1 | inactive
CC1CS(=O)(=O)N(c2ccc(S(=O)(=O)Nc3cccc4cccnc34)cc2)C1=O (stereo unspecified) | 40.5%
C/C(=N\Nc1ncnc2ccccc12)C(=O)O | 62.4%
COc1cc(/C=N/Nc2ccccc2C(=O)O)cc(Br)c1O | 57.8%
O=C(CCS(=O)(=O)c1ccccc1)N1CCN(C(=O)CCS(=O)(=O)c2ccccc2)CC1 | 42.1%
CCOC(=O)/C(C#N)=C\c1cn(CCC(=O)O)nc1-c1ccc(F)cc1 | 44.2%
Cn1cc(C(=O)N2CCN(C(=O)c3ccc(F)cc3F)CC2)c2nn(-c3ccccc3)c(=O)c-2c1 | 43.3%
